ChEMBL document CHEMBL1124656, “Synthesis and biological evaluation of de(acetylglucosaminyl)didehydrodeoxy derivatives of teicoplanin antibodies” (J Med Chem, 1989)
In brackets after ≈: the same amount, converted by molar mass.

How the values were obtained:
[1] = Association constant of compound was evaluated at pH 5; format: ADME
Method in brief: (§1)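 UV difference spectroscopy: Ac₂-L-Lys-D-Ala-D-Ala was added to antibiotic at 30 μM (initial) in 10% MeOH/sodium phosphate buffer (pH 5 or pH 9). Double-beam spectrophotometer, 4-cm nonthermostated cells, 24 ± 2 °C. ΔA was monitored at 294 nm, and Ka was taken from the slope of a Scatchard plot.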

Enterococcus faecalis = experiment: Minimum inhibitory concentration against Streptococcus faecalis ATCC 7080 evaluated in vitro; format: functional
Method in brief: (§2)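 Twofold broth microdilution in Oxoid Iso-Sensitest broth, final inoculum ~10⁴ cfu/mL, overnight at 37 °C. MIC (μg/mL) was read as the lowest concentration with no visible growth. Coagulase-negative staphylococci were identified by API STAPH per Kloos and Schleifer.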

Streptococcus pyogenes [2] = experiment: Minimum inhibitory concentration against Streptococcus pyogenes C 203 evaluated in vitro; format: functional
Method in brief: (§3)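 Twofold broth microdilution in Difco Todd-Hewitt broth, final inoculum ~10⁴ cfu/mL, overnight at 37 °C. MIC (μg/mL) was read as the lowest concentration showing no visible growth.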

Streptococcus pneumoniae = experiment: Minimum inhibitory concentration against Streptococcus pneumoniae UC 41 evaluated in vitro; format: functional; method in brief: as §3
[3] = Association constant of compound was evaluated at pH 9; format: ADME; method in brief: as §1
Staphylococcus aureus = experiment: Minimum inhibitory concentration against Staphylococcus aureus Tour evaluated in vitro; format: functional; method in brief: as §2
[4] = system: Staphylococcus epidermidis; experiment: Minimum inhibitory concentration against Staphylococcus epidermis ATCC 12228 evaluated in vitro; format: functional; method in brief: as §2
Streptococcus pyogenes [5] = experiment: Minimum inhibitory concentration administered subcutaneously against Streptococcus pyogenes C203 in mouse; settings: sc
Staphylococcus warneri = experiment: Minimum inhibitory concentration against Staphylococcus warneri L1375 evaluated in vitro; format: functional; method in brief: as §2
Staphylococcus simulans [6] = experiment: Minimum inhibitory concentration against Staphylococcus simulans L1142 evaluated in vitro; format: functional; method in brief: as §2
Staphylococcus simulans [7] = experiment: Minimum inhibitory concentration against Staphylococcus simulans L785 evaluated in vitro; format: functional; method in brief: as §2
Streptococcus pyogenes [8] = experiment: Minimum inhibitory concentration against Streptococcus pyogenes C203 evaluated in vivo(mouse); format: functional
Method in brief: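 Mice in groups of five were infected intraperitoneally with S. pyogenes C 203, with inoculum set so untreated animals die of septicemia within 48 h. A single subcutaneous treatment was given immediately after infection. ED₅₀ was calculated from the percentage surviving at each dose on day 7.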

Staphylococcus hominis = experiment: Minimum inhibitory concentration against Staphylococcus hominis L1070 evaluated in vitro; format: functional; method in brief: as §2
[9] = system: Staphylococcus haemolyticus; experiment: Minimum inhibitory concentration against Staphylococcus haemolyticus L1520 evaluated in vitro; format: functional; method in brief: as §2
[10] = system: Staphylococcus epidermidis; experiment: Minimum inhibitory concentration against Staphylococcus epidermis L1378 evaluated in vitro; format: functional; method in brief: as §2
[11] = Streptococcus pyogenes, read-out: MIC
[12] = Streptococcus pneumoniae, read-out: MIC
[13] = Staphylococcus aureus, read-out: MIC
[14] = Staphylococcus epidermidis, ATCC 12228, read-out: MIC

CCCCC/C=C/CCC(=O)N[C@@H]1[C@H](Oc2c3cc4cc2Oc2ccc(cc2Cl)CC2NC(=O)[C@H](N)c5ccc(O)c(c5)Oc5cc(O)cc(c5)C(NC2=O)C(=O)NC4C(=O)NC2C(=O)/N=C(\Cc4ccc(c(Cl)c4)O3)C(=O)N[C@H](C(=O)O)c3cc(O)cc(O[C@H]4O[C@H](CO)[C@@H](O)[C@@H](O)[C@@H]4O)c3-c3cc2ccc3O)O[C@@H](CO)[C@@H](O)[C@@H]1O (some centres not stated)
Ka [1]: 390000 M⁻¹ | MIC (Enterococcus faecalis): 1 µg/mL (≈ 0.604 µM) | MIC (Streptococcus pyogenes [2]; [11]): 0.063 µg/mL (≈ 0.038 µM) | MIC (Streptococcus pneumoniae; [12]): 0.063 µg/mL (≈ 0.038 µM) | Ka [3]: 60000 M⁻¹ | MIC (Staphylococcus aureus; [13]): 0.5 µg/mL (≈ 0.302 µM) | MIC [4, 14]: 0.25 µg/mL (≈ 0.151 µM) | ED50 (Streptococcus pyogenes [5]): 0.35 mg/kg

CC(=O)N[C@@H]1[C@H](O[C@@H]2c3ccc(c(Cl)c3)Oc3cc4cc(c3O)Oc3ccc(cc3Cl)C[C@H]3NC(=O)[C@H](N)c5ccc(O)c(c5)Oc5cc(O)cc(c5)[C@H](NC3=O)C(=O)N[C@H]4C(=O)N[C@H]3C(=O)N[C@@H]2C(=O)N[C@H](C(=O)O)c2cc(O)cc(O)c2-c2cc3ccc2O)O[C@@H](CO)[C@@H](O)[C@@H]1O
Ka [1]: 2.6e+06 M⁻¹ | MIC (Enterococcus faecalis): 1 µg/mL (≈ 0.713 µM) | MIC (Streptococcus pyogenes [2]; [11]): 0.5 µg/mL (≈ 0.357 µM) | MIC (Streptococcus pneumoniae; [12]): 1 µg/mL (≈ 0.713 µM) | Ka [3]: 32000 M⁻¹ | MIC (Staphylococcus aureus; [13]): 0.5 µg/mL (≈ 0.357 µM) | MIC [4, 14]: 0.125 µg/mL (≈ 0.0892 µM)

CC(=O)N[C@@H]1[C@H](O[C@@H]2c3ccc(c(Cl)c3)Oc3cc4cc(c3O)Oc3ccc(cc3Cl)C[C@H]3NC(=O)[C@H](N)c5ccc(O)c(c5)Oc5cc(O)cc(c5)[C@H](NC3=O)C(=O)N[C@H]4C(=O)N[C@H]3C(=O)N[C@@H]2C(=O)N[C@H](C(=O)O)c2cc(O)cc(O[C@H]4O[C@H](CO)[C@@H](O)[C@@H](O)[C@@H]4O)c2-c2cc3ccc2O)O[C@@H](CO)[C@@H](O)[C@@H]1O
Ka [1]: 1200000 M⁻¹ | MIC (Enterococcus faecalis): 2 µg/mL (≈ 1.28 µM) | MIC (Streptococcus pyogenes [2]; [11]): 0.5 µg/mL (≈ 0.32 µM) | MIC (Streptococcus pneumoniae; [12]): 0.5 µg/mL (≈ 0.32 µM) | Ka [3]: 90000 M⁻¹ | MIC (Staphylococcus aureus; [13]): 0.25 µg/mL (≈ 0.16 µM) | MIC [4, 14]: 0.25 µg/mL (≈ 0.16 µM)

N[C@H]1C(=O)NC2Cc3ccc(c(Cl)c3)Oc3cc4cc(c3O)Oc3ccc(cc3Cl)C/C3=N\C(=O)C(NC(=O)C4NC(=O)C(NC2=O)c2cc(O)cc(c2)Oc2cc1ccc2O)c1ccc(O)c(c1)-c1c(O)cc(O)cc1[C@@H](C(=O)O)NC3=O (some centres not stated)
Ka [1]: 100000 M⁻¹ | MIC (Staphylococcus warneri): 1 µg/mL (≈ 0.847 µM) | MIC (Staphylococcus simulans [6]): 0.125 µg/mL (≈ 0.106 µM) | MIC (Streptococcus pyogenes [2]; [11]): 1 µg/mL (≈ 0.847 µM) | MIC (Streptococcus pneumoniae; [12]): 1 µg/mL (≈ 0.847 µM) | MIC (Staphylococcus simulans [7]): 0.125 µg/mL (≈ 0.106 µM) | MIC (Staphylococcus aureus; [13]): 0.25 µg/mL (≈ 0.212 µM) | ED50 (Streptococcus pyogenes [8]): 5 mg/kg | MIC [4, 14]: 0.125 µg/mL (≈ 0.106 µM) | MIC (Staphylococcus hominis): 0.125 µg/mL (≈ 0.106 µM) | MIC [9]: 0.5 µg/mL (≈ 0.423 µM) | MIC [10]: 0.125 µg/mL (≈ 0.106 µM)

CCCCC/C=C/CCC(=O)N[C@@H]1[C@H](Oc2c3cc4cc2Oc2ccc(cc2Cl)[C@@H](O[C@@H]2O[C@@H](CO)[C@@H](O)[C@H](O)[C@@H]2NC(C)=O)[C@@H]2NC(=O)[C@H](NC(=O)[C@@H]4NC(=O)[C@H]4NC(=O)[C@@H](Cc5ccc(c(Cl)c5)O3)NC(=O)[C@H](N)c3ccc(O)c(c3)Oc3cc(O)cc4c3)c3ccc(O)c(c3)-c3c(O[C@H]4O[C@H](CO)[C@@H](O)[C@@H](O)[C@@H]4O)cc(O)cc3[C@@H](C(=O)O)NC2=O)O[C@@H](CO)[C@@H](O)[C@@H]1O
Ka [1]: 1600000 M⁻¹ | MIC (Enterococcus faecalis): 0.125 µg/mL (≈ 0.0666 µM) | MIC (Staphylococcus warneri): 2 µg/mL (≈ 1.07 µM) | MIC (Staphylococcus simulans [6]): 0.125 µg/mL (≈ 0.0666 µM) | MIC (Streptococcus pyogenes [2]; [11]): 0.063 µg/mL (≈ 0.0336 µM) | MIC (Streptococcus pneumoniae; [12]): 0.063 µg/mL (≈ 0.0336 µM) | Ka [3]: 2.1e+06 M⁻¹ | MIC (Staphylococcus simulans [7]): 0.25 µg/mL (≈ 0.133 µM) | MIC (Staphylococcus aureus; [13]): 0.125 µg/mL (≈ 0.0666 µM) | MIC [4, 14]: 0.25 µg/mL (≈ 0.133 µM) | MIC (Staphylococcus hominis): 0.25 µg/mL (≈ 0.133 µM) | MIC [9]: 4 µg/mL (≈ 2.13 µM) | ED50 (Streptococcus pyogenes [5]): 0.18 mg/kg | MIC [10]: 0.5 µg/mL (≈ 0.266 µM)

N[C@H]1C(=O)NC2Cc3ccc(c(Cl)c3)Oc3cc4cc(c3O)Oc3ccc(cc3Cl)C/C3=N\C(=O)C(NC(=O)C4NC(=O)C(NC2=O)c2cc(O)cc(c2)Oc2cc1ccc2O)c1ccc(O)c(c1)-c1c(O[C@H]2O[C@H](CO)[C@@H](O)[C@@H](O)[C@@H]2O)cc(O)cc1[C@@H](C(=O)O)NC3=O (some centres not stated)
Ka [1]: 380000 M⁻¹ | MIC (Enterococcus faecalis): 1 µg/mL (≈ 0.745 µM) | MIC (Streptococcus pyogenes [2]; [11]): 2 µg/mL (≈ 1.49 µM) | MIC (Streptococcus pneumoniae; [12]): 2 µg/mL (≈ 1.49 µM) | Ka [3]: 61000 M⁻¹ | MIC (Staphylococcus aureus; [13]): 0.25 µg/mL (≈ 0.186 µM) | MIC [4, 14]: 0.5 µg/mL (≈ 0.372 µM) | ED50 (Streptococcus pyogenes [5]): 5.8 mg/kg

N[C@H]1C(=O)NC2Cc3ccc(c(Cl)c3)Oc3cc4cc(c3O)Oc3ccc(cc3Cl)/C=C3\NC(=O)C(NC(=O)C4NC(=O)C(NC2=O)c2cc(O)cc(c2)Oc2cc1ccc2O)c1ccc(O)c(c1)-c1c(O)cc(O)cc1[C@@H](C(=O)O)NC3=O (stereo in doubt; 4)
Ka [1]: < 100 M⁻¹ | MIC (Streptococcus pyogenes [2]): 4 µg/mL (≈ 3.39 µM) | MIC (Streptococcus pneumoniae): 4 µg/mL (≈ 3.39 µM) | Ka [3]: < 100 M⁻¹ | MIC (Staphylococcus aureus): 1 µg/mL (≈ 0.847 µM) | MIC [4]: 0.125 µg/mL (≈ 0.106 µM)

N[C@H]1C(=O)NC2Cc3ccc(c(Cl)c3)Oc3cc4cc(c3O)Oc3ccc(cc3Cl)/C=C3\NC(=O)C(NC(=O)C4NC(=O)C(NC2=O)c2cc(O)cc(c2)Oc2cc1ccc2O)c1ccc(O)c(c1)-c1c(O)cc(O)cc1[C@@H](C(=O)O)NC3=O (stereo in doubt; 5)
MIC (Enterococcus faecalis): 16 µg/mL (≈ 13.5 µM) | MIC (Streptococcus pyogenes [2]; [11]): 8 µg/mL (≈ 6.77 µM) | MIC (Streptococcus pneumoniae; [12]): 8 µg/mL (≈ 6.77 µM) | Ka [3]: < 100 M⁻¹ | MIC (Staphylococcus aureus; [13]): 2 µg/mL (≈ 1.69 µM) | MIC [4]: 0.5 µg/mL (≈ 0.423 µM)

N[C@H]1C(=O)N[C@@H]2Cc3ccc(c(Cl)c3)Oc3cc4cc(c3O)Oc3ccc(cc3Cl)[C@@H](O)[C@@H]3NC(=O)[C@H](NC(=O)[C@@H]4NC(=O)[C@@H](NC2=O)c2cc(O)cc(c2)Oc2cc1ccc2O)c1ccc(O)c(c1)-c1c(O)cc(O)cc1[C@@H](C(=O)O)NC3=O [TEICOPLANIN AGLYCON]
Ka [1]: 2.5e+06 M⁻¹ | MIC (Enterococcus faecalis): 0.125 µg/mL (≈ 0.104 µM) | MIC (Staphylococcus warneri): 0.25 µg/mL (≈ 0.209 µM) | MIC (Staphylococcus simulans [6]): 0.063 µg/mL (≈ 0.0525 µM) | MIC (Streptococcus pyogenes [2]; [11]): 0.125 µg/mL (≈ 0.104 µM) | MIC (Streptococcus pneumoniae; [12]): 0.125 µg/mL (≈ 0.104 µM) | Ka [3]: 30000 M⁻¹ | MIC (Staphylococcus simulans [7]): 0.063 µg/mL (≈ 0.0525 µM) | MIC (Staphylococcus aureus; [13]): 0.063 µg/mL (≈ 0.0525 µM) | MIC [4, 14]: 0.016 µg/mL (≈ 0.0133 µM) | MIC (Staphylococcus hominis): 0.063 µg/mL (≈ 0.0525 µM) | MIC [9]: 0.125 µg/mL (≈ 0.104 µM) | ED50 (Streptococcus pyogenes [5]): 0.95 mg/kg | MIC [10]: 0.063 µg/mL (≈ 0.0525 µM)
